Screening results: PubChem, NMMLSC
MEKK2wt PB1 HTS: raises or lowers MEK5 binding to wildtype human MEKK2 PB1 domain. bead flow cytometry, Alexa488-MEK5 binding to MEKK2 WT; actives lie on both sides. AID 1531. 1.1% of 290,000 active. binding response (% of control), % at 10 µM. Q9Y2U5; in the data active = binding response below about 67% or above about 130%
ABCG2 block: blocks JC-1 efflux by human ABCG2 transporter; Q9UNQ0; IgMXP3 cells, flow cytometry; inhibition, % at 6.6 µM; 0.1% of 190,000 active;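 active = inhibition above 80%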
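Measure – % inhibition of efflux relative to nicardipine and DMSO · Test system – ABCG2 IgMXP3 and barcoded ABCB1 CCRF-Adr cell mix · Control set – nicardipine as high control, DMSO as low control · Compound – one concentration, 6.6 µM final · Signal – flow cytometry of retained JC-1 fluorescence · Timing – 10 min exposure at 25 °C with rotation, no wash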
ABCB1 block: blocks JC-1 efflux by human ABCB1 transporter. P08183. CCRF-Adr cells, flow cytometry. inhibition, % at 6.6 µM. 0.067% of 190,000 active. AID 1326; in the data active = inhibition above about 40%;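 note: higher value means more JC-1 retained so stronger ABCB1 efflux block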
Target sequence (P08183 whole entry, looked up): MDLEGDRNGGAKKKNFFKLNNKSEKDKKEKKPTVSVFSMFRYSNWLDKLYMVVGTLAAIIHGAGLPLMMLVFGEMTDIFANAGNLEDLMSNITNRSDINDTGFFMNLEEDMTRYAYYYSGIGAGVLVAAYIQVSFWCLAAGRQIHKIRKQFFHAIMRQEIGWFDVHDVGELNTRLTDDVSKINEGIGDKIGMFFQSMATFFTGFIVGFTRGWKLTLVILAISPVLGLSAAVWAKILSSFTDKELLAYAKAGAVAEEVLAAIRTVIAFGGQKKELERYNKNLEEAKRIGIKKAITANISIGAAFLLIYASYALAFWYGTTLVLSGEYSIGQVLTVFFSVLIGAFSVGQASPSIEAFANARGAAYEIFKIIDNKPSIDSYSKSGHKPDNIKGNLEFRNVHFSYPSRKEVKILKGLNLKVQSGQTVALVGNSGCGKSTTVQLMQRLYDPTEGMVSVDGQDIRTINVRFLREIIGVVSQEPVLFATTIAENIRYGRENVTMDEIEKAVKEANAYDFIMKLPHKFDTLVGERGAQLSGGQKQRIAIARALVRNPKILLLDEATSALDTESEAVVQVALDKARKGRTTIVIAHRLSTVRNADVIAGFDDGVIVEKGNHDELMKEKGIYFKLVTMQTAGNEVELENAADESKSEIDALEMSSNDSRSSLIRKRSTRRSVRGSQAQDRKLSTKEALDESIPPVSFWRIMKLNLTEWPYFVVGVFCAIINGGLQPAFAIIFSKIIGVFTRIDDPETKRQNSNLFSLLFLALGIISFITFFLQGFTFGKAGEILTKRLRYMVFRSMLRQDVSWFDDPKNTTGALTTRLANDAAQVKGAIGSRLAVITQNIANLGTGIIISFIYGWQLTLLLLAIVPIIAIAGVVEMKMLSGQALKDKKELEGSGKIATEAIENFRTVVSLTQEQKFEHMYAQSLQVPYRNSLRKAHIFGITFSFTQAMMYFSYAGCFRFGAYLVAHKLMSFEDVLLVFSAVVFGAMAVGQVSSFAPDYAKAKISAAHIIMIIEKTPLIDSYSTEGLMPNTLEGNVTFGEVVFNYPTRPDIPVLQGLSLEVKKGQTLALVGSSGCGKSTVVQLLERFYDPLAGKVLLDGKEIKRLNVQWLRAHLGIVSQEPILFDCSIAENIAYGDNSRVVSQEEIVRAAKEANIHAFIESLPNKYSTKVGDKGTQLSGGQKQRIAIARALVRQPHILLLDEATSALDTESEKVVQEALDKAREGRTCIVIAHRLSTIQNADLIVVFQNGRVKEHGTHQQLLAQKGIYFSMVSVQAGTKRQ
MEKK3 PB1 HTS: raises or lowers MEK5 binding to the human MEKK3 PB1 domain | Q99759 | bead-based flow cytometry, Alexa488-MEK5 binding to MEKK3; actives lie on both sides; 0 = blocked by unlabeled MEK5, 100 = vehicle | binding response (% of control), % at 10 µM | 1.4% of 290,000 active;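 active = binding response more than 3 SD above or below the average of its plate-row segment, actives on both sides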;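 note: Alexa488 bead fluorescence after subtracting the streptavidin-only scavenger bead signal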
MEKK2mut PB1 HTS: signal of MEK5 binding to mutant human MEKK2 PB1 domain. percent response, % at 10 µM. 0.35% of 290,000 active. bead flow cytometry, Alexa488-MEK5 binding to MEKK2 mutant. AID 1530; in the data active = percent response above about 24%, passing the limit was not always enough
Numbers stand for hits; 0 = inactive; - = no result given; [ ] = another dose, or the depositor's remark. A selection: hits, their analogues and other compounds. The true share with any hit is near 2.3%.

SMILES	MEKK2wt PB1 HTS	ABCG2 block	ABCB1 block	MEKK3 PB1 HTS	MEKK2mut PB1 HTS
c1ccc(C2(Cn3ccc4ccccc43)OCCO2)cc1	12	0	0	0	0
CCS(=O)(=O)Nc1ccc(C2=NN(S(=O)(=O)CC)C(c3cccs3)C2)cc1 (configuration not stated)	-	-	-	7.0[inhibitor]	0
CCOc1ccccc1-c1c2cc(O)c(=O)cc-2oc2cc(O)c(O)cc12	166	0	0	137	51
CCOCc1nnc(NC(=O)CS(=O)(=O)c2ccc(C)cc2)s1	0	-	-	80.0[inhibitor]	0
CC12CCC(C[N+](C)(C)C1)C2(C)C (configuration not stated)	33.0	0	0	0	91.0
COc1ccc(N(CC(=O)Nc2ccc(C(N)=O)cc2)S(=O)(=O)c2ccc(C)c([N+](=O)[O-])c2)cc1	-7.0	0	0	0	0
CC(=O)c1sc(N)c(C(=O)OC(C)C)c1C	0	0	0	0	0
COc1ccc(S(=O)(=O)N2N=C(c3cccc(NS(C)(=O)=O)c3)CC2c2ccco2)cc1 (configuration not stated)	14.0	-	-	0	0
O=C(Cn1cnc(S(=O)(=O)N2CCCCC2)c1)NCc1ccco1	0	-	-	0	0
COc1cc(C(CCN2CCOCC2)c2c(OC)cc(OC)c3c(C)cc(=O)oc23)cc(OC)c1OC (configuration not stated)	0	-	-	0	0
CCOc1cc(/C=C/C(=O)Nc2ccc(C(=O)NCCN(CC)CC)cc2)ccc1OCC(C)C	138.0	0	0	0	0
Cc1ccsc1-c1nc(CN2CCN(C)C(=O)[C@@H]2C)c(C)o1	0	0	0	0	0
CCS(=O)(=O)Nc1cccc(C2=NN(S(C)(=O)=O)C(c3cccs3)C2)c1 (configuration not stated)	-	-	-	12.0[inhibitor]	-
Cc1cc(-c2ccccc2)nc(SC(C(=O)O)c2ccccc2)n1 (configuration not stated)	-1.0	0	0	0	0
CCN1CCN(CCCNC(=O)c2ccc(/C=C3/Oc4ccccc4N(Cc4cccc(C)c4)C3=O)cc2)CC1	169	-	-	0	34
CCOc1ccc(OCc2ccc(C(=O)N3CCCC3)o2)cc1	0	0	41.4	0	0
Cc1oc(-c2cc(F)ccc2F)nc1CN1CCN(C)C(=O)[C@@H]1C	22.0	0	0	0	0
COc1cc2ncnc(NCc3cccc(Cl)c3)c2cc1OC	138	0	0	0	0
CCN(CC)S(=O)(=O)c1ccc(OC)c(NC(=O)C2CC(=O)N(c3ccc4c(c3)OCCO4)C2)c1 (configuration not stated)	-2.0[inhibitor]	-	-	0.0[inhibitor]	0
O=C(N=C1SC2CS(=O)(=O)CC2N1Cc1ccccc1)C1CCCCC1 (configuration not stated)	0	-	-	0	0
O=S(=O)(Nc1cccc(-c2cn3c(n2)SCC3)c1)c1ccccc1	0	-	-	0	0
COc1cccc(C2CC(c3cccs3)=NN2S(C)(=O)=O)c1 (configuration not stated)	3.0	0	0	0	0
COc1ccc(CNCCC(c2ccc(F)cc2)c2ccc(OC)cc2)cc1 (configuration not stated)	140	0	0	0	0
COc1ccc(C)c2sc(N(CCN(C)C)C(=O)/C=C/c3cccs3)nc12	145	-	-	0	0
Cc1ccccc1CCNC(=O)C1CCC(=O)N(CCc2cccc(F)c2)C1 (configuration not stated)	0	-	-	0	0
SMILES	MEKK2wt PB1 HTS	ABCG2 block	ABCB1 block	MEKK3 PB1 HTS	MEKK2mut PB1 HTS
COc1ccc(OCCC(=O)N2CCCCC2)cc1	-	0	0	-	-
COc1cccc(OC)c1NC(=O)C1CCCN1C(=O)Nc1cccc(Cl)c1 (configuration not stated)	0	-	-	0	0
CCCCc1cc2c(cn1)=C(OC(=O)c1cnc3ccccc3n1)C(C)(OC(=O)CC)C(=O)C=2 (configuration not stated)	143.0	-	-	0	0
CN=C1SC(CC(=O)Nc2ccccc2F)C(=O)N1C (configuration not stated)	0	0	0	0	0
Cc1ccc(-n2nc3c(c2NC(=O)C(C)C)CS(=O)(=O)C3)cc1	0	-	-	0	0
Cc1cccc(C)c1NC(=O)C1(N(Cc2ccco2)C(=O)Cn2nnnc2N)CCCCC1	0	0	0	0	0
CCOC(=O)c1c(C)nc2ccccc2c1-c1ccccc1	0	0	0	0	0
NS(=O)(=O)c1cccc(NC(=O)COC(=O)CCc2ccccc2)c1	0	-	-	0	0
COc1cc(/C=C/C(=O)Nc2ccc(N3CCCCC3)c(S(=O)(=O)Nc3ccccc3Cl)c2)cc(OC)c1OC	32	0	0	0	0
CCc1ccc(CCC(=O)Nc2ncc(Cc3ccccc3Cl)s2)o1	0	0	0	163.0	0
Cn1ccnc1SCC(=O)Nc1ccc(Br)cc1C(F)(F)F	0	-	-	0	0
CCc1c(C(=O)NNC(=O)Nc2ccc3c(c2)OCO3)csc1C	0	-	-	0	0
CS(=O)(=O)Nc1cccc(C2=NN(S(C)(=O)=O)C(c3ccc4c(c3)OCO4)C2)c1 (configuration not stated)	26.0	0	0	0	0
COC(=O)c1ccc2c(c1)C(C)(C)C(/C=C/c1ccc(O)cc1)=[N+]2C	51[inhibitor]	0	0	0	0
CC(=O)Nc1ccc(S(=O)(=O)NCCOc2ccc(Cl)cc2C)cc1	0	0	0	0	0
O=C(CSc1cc(Cl)ccc1Cl)NCCCn1ccnc1	0	-	-	0	26
COc1ccc(-n2c(SCC(=O)Nc3cc(C)on3)nc3ccccc3c2=O)cc1Cl	-	0	0	0	83
CCN1CCN(CCCNC(=O)c2ccc(/C=C3/Sc4ccccc4N(Cc4ccccc4F)C3=O)cc2)CC1	177	0	0	0	0
COc1ccc(C(CCNCc2ccc(F)cc2)c2ccc(F)cc2)cc1 (configuration not stated)	0	0	0	0	0
Cc1ccc(NC(=O)Cn2cc([N+](=O)[O-])nc2C)cc1C	0	-	-	0	0
CCN(CC)CCN(C(=O)c1ccc2ccccc2c1)c1nc2ccc(F)cc2s1	0	-	-	0	0
S=C(Nc1ccc(Cl)cc1)c1nc2ccccc2[nH]1	0	0	0	128.0	0
CC(=O)OC1CC(C)N(C(=O)c2ccccc2)c2ccc(C)cc21 (configuration not stated)	0	0	0	0	0
Cc1ccc2c(c1)N(CC(=O)NCCCN1CCN(C)CC1)C(=O)CO2	0	-	-	0	0
CC1N(C)c2cc(NC(=O)c3ccco3)ccc2C1(C)C (configuration not stated)	-7.0	0	0	0	0
